ChEMBL document CHEMBL1135662, “Effects of isoprenoid analogues of SDB-ethylenediamine on multidrug resistant tumor cells alone and in combination with chemotherapeutic drugs” (J Med Chem, 2002)
Where a name gives a salt, the structure may show the parent alone.

What was measured:
[1] = Inhibitory concentration against the growth of HET-SR-2SC-LNM cell line after 72 hr of drug exposure by MTT test; conditions: Mesocricetus auratus
[2] = Inhibitory concentration against the growth of 2SC/20 cell line after 72 hr of drug exposure by MTT test; conditions: Mesocricetus auratus
[3] = Cytotoxicity against cell line HET-SR-2SC-LNM of hamster determined by MTT test; conditions: Mesocricetus auratus
[4] = Index of sensitisation (IS) calculated as mean IC50 for cells incubated with ADM and of 2SC/2O; type: functional
In short: (§1)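 HET-SR-2SC-LNM or 2SC/20 cells exposed for 72 h to a vinblastine or adriamycin dose series, alone or with modulator at 5 µM. IC50 by MTT (540 nm). IS is the mean IC50 with the drug alone divided by the mean IC50 with drug plus modulator. Four repeats.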

K562 [5] = test: Cytotoxicity against cell line K562 determined by MTT test; type: functional, cell-based; conditions: Homo sapiens
In short: (§2)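 MTT assay after 72 h exposure, in duplicate. Human lung carcinoma COR L23/P and its adriamycin-selected MRP-mediated subline COR L23/R seeded at 5×10^3 per 200 µL. K562 leukemia cells and K562 transduced with human MDR1 (not drug-selected) seeded at 3×10^4 per 200 µL. Non-fibroblast lines grown in RPMI-1640 with 5% FBS. MTT 3 h, read at 540 nm. Mean ± SE of three experiments.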

[6] = Index of sensitisation (IS) calculated as mean IC50 for cells incubated with VBL and of HET-SR-2SC-LNM; type: functional
In short: as §1

[7] = Cytotoxicity against cell line COR/L23R and MRP determined by MTT test; type: functional; conditions: Homo sapiens, COR-L23/R
In short: as §2

K562 [8] = test: Cytotoxicity against cell line K562i/S9 and pgp determined by MTT test; type: functional, cell-based; conditions: Homo sapiens
In short: as §2

[9] = Cytotoxicity against cell line COR/L23P determined by MTT test; type: functional; conditions: Homo sapiens
In short: as §2, with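 “µL.” for “µL. Non-fibroblast lines grown in RPMI-1640 with 5% FBS.”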

[10] = Cytotoxicity against cell line 2SC/20 of hamster determined by MTT test; conditions: Mesocricetus auratus
[11] = Cytotoxicity against cell line McA RH 7777 determined by MTT test; type: functional; conditions: Rattus norvegicus, McA-RH7777
Homo sapiens [12] = species on record: Homo sapiens; test: Cytotoxicity against cell line mS determined by MTT test; type: functional
[13] = Index of sensitisation (IS) calculated as mean IC50 for cells incubated with ADM and of HET-SR-2SC-LNM; type: functional
In short: as §1

[14] = Index of sensitisation (IS) calculated as mean IC50 for cells incubated with VBL and of 2SC/2O; type: functional
In short: as §1

[15] = Partition coefficient (logP); type: physicochemical; conditions: octanol/water
[16] = Cytotoxicity against cell line McA RH 7777/0.4 and Pgp determined by MTT test; type: functional; conditions: Rattus norvegicus, McA-RH7777
Homo sapiens [17] = species on record: Homo sapiens; test: Cytotoxicity against cell line mS/0.5 and pgp determined by MTT test; type: functional
[18] = Intracellular uptake of drug in presence of ADM and VRP in HET-SR-2SC-LNM cell line; conditions: Mesocricetus auratus
[19] = Intracellular uptake of drug in presence of 3H VBL and absence of VRPin HET-SR-2SC-LNM cell line; conditions: Mesocricetus auratus
[20] = Index of sensitisation (IS)in presence of VBL and 2SC/2O; type: functional
In short: as §1

[21] = Intracellular uptake of drug in presence of 3H VBL and VRP in 2SC/20 cell line; conditions: Mesocricetus auratus
[22] = Intracellular uptake of drug in presence of 3H VBL and VRP in HET-SR-2SC-LNM cell line; conditions: Mesocricetus auratus
[23] = Intracellular uptake of drug in presence of 3H VBL and in absence of VRP in 2SC/20 cell line; conditions: Mesocricetus auratus
[24] = Index of sensitisation (IS)in presence of ADM and HET-SR-2SC-LNM; type: functional
In short: as §1

[25] = Intracellular uptake of drug in presence of ADM and absence of VRPin HET-SR-2SC-LNM cell line; conditions: Mesocricetus auratus
[26] = Intracellular uptake of drug in presence of ADM and in absence of VRP in 2SC/20 cell line; conditions: Mesocricetus auratus
[27] = Index of sensitisation (IS)in presence of ADM and 2SC/2O; type: functional
In short: as §1

[28] = Intracellular uptake of drug in presence of ADM and VRP in 2SC/20 cell line; conditions: Mesocricetus auratus
[29] = Index of sensitisation (IS)in presence of VBL and HET-SR-2SC-LNM; type: functional
In short: as §1

[30] = Inhibitory concentration against the growth of HET-SR-2SC-LNM cell line after 72 hr of drug exposure by MTT test; type: functional, Cricetulus griseus
[31] = Inhibitory concentration against the growth of 2SC/20 cell line after 72 hr of drug exposure by MTT test; type: functional, Cricetulus griseus
In short: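 Syrian hamster embryo fibroblasts (parental line or its colchicine-selected Pgp-positive 2SC/20 subline), grown in DMEM with 5% FBS at 37 °C, 5% CO2; selective agent withdrawn 2 days before use. (3–4) × 10³ cells per well, treated 16 h after plating, exposed 72 h. MTT (2 mg/mL solution) added for 3 h, formazan dissolved in acidified DMSO, absorbance read at 540 nm.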

[32] = Cytotoxicity against HET-SR-2SC-LNM cell line of hamster determined by MTT test; conditions: Mesocricetus auratus
[33] = Cytotoxicity against cell line […] and MRP determined by MTT test; type: functional; conditions: Homo sapiens
In short: as §2, with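 “µL.” for “µL. Non-fibroblast lines grown in RPMI-1640 with 5% FBS.”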

[34] = Cytotoxicity against cell line 2SC/20 determined by MTT test; conditions: Mesocricetus auratus
[35] = Cytotoxicity against cell line HET-SR-2SC-LNM determined by MTT test; conditions: Mesocricetus auratus

Molecule COc1cccc2c1C(=O)c1c(O)c3c(c(O)c1C2=O)C[C@@](O)(C(=O)CO)C[C@@H]3O[C@H]1C[C@H](N)[C@H](O)[C@H](C)O1 [DOXORUBICIN] has an IC50 [1] of 0.052 µM and an IC50 [2] of 0.62 µM.
COc1ccc(CNCCN(C/C=C(\C)CCC=C(C)C)Cc2ccc(OC)c(OC)c2)cc1OC.Cl showed an IC50 [3] of 15 µM, an IS [4] of 12 and an IC50 (K562 [5]) of 125 µM. For the same molecule, the IS [6] was 8, the IC50 [7] was 13 µM and the IC50 (K562 [8]) was 125 µM. It also gave an IC50 [9] of 25 µM, an IC50 [10] of 10 µM and an IC50 [11] of 55 µM. It also gave an IC50 (Homo sapiens [12]) of 40 µM, an IS [13] of 2 and an IS [14] of 11. It also gave a logP [15] of 4.51, an IC50 [16] of 20 µM and an IC50 (Homo sapiens [17]) of 18 µM.
For COc1ccc(CCN(C)CCCC(C#N)(c2ccc(OC)c(OC)c2)C(C)C)cc1OC (configuration not stated) [VERAPAMIL HYDROCHLORIDE], the IC50 (K562 [5]) was 100 µM, the drug uptake [18] was 310 pmol/30 min and the drug uptake [19] was 22 pmol/mg protein. The IS [20] was 11, the drug uptake [21] was 23 pmol/mg protein and the IC50 (K562 [8]) was 100 µM. For the same molecule, the drug uptake [22] was 29 pmol/mg protein, the drug uptake [23] was 10 pmol/mg protein and the IS [24] was 2. It also gave a drug uptake [25] of 235 pmol/30 min, a drug uptake [26] of 132 pmol/30 min and an IS [27] of 11. The drug uptake [28] was 289 pmol/30 min, the IC50 [16] was 470 µM and the IC50 (Homo sapiens [17]) was 230 µM. It also gave an IS [29] of 4.
For BLEOMYCIN, the IC50 [30] was 0.519 µM and the IC50 [31] was 0.517 µM.
COc1ccc(CNCCNCc2ccc(OC)c(OC)c2)cc1OC gave an IC50 [32] of 520 µM, an IC50 [10] of 470 µM and a logP [15] of 3.78.
In the case of COc1ccc(CNCCN(C/C=C(\C)CC/C=C(\C)CC/C=C(\C)CC/C=C(\C)CC/C=C(\C)CC/C=C(\C)CC/C=C(\C)CC/C=C(\C)CCC=C(C)C)Cc2ccc(OC)c(OC)c2)cc1OC, the IC50 (K562 [5]) is reported as 250 µM, the IS [20] is reported as 4 and the IC50 [33] is reported as > 200 µM. For the same molecule, the IC50 (K562 [8]) was 250 µM, the IC50 [9] was > 200 µM and the IC50 [11] was 65 µM. It also gave an IS [24] of 2, an IC50 (Homo sapiens [12]) of 86 µM and an IC50 [34] of 20 µM. It also gave an IS [27] of 6, an IC50 [35] of 80 µM and an IC50 [16] of 55 µM. The IC50 (Homo sapiens [17]) was 45 µM and the IS [29] was 1.
In the case of COc1cc2c(c(OC)c1OC)-c1ccc(OC)c(=O)cc1[C@@H](NC(C)=O)CC2 [COLCHICINE], the IC50 [1] is reported as 0.025 µM and the IC50 [2] is reported as 0.5 µM.
CC[C@]1(O)C[C@@H]2CN(CCc3c([nH]c4ccccc34)[C@@](C(=O)OC)(c3cc4c(cc3OC)N(C)[C@H]3[C@@](O)(C(=O)OC)[C@H](OC(C)=O)[C@]5(CC)C=CCN6CC[C@]43[C@@H]65)C2)C1 [VINBLASTINE] gave an IC50 [1] of 0.018 µM and an IC50 [2] of 0.246 µM.
COc1ccc(CNCCN(C/C=C(\C)CC/C=C(\C)CCC=C(C)C)Cc2ccc(OC)c(OC)c2)cc1OC gave an IS [4] of 12, an IS [6] of 6 and an IC50 [10] of 13 µM. It also gave an IS [13] of 2, an IS [14] of 12 and an IC50 [35] of 35 µM.
